One experiment deals with Helicoverpa zea. As to the kind of experiment: Larvicidal activity against Helicoverpa zea (corn earworm) assessed as growth inhibition at 3 mM/kg relative to control by chronic feeding bioassay. In kind it is functional. The settings on record: read-out: GI.
Experiment [1] deals with Trichoplusia ni. As to the kind of experiment: Feeding deterrent activity against freshly molted third-instar larval stage of Trichoplusia ni (cabbage looper) after 3 to 5 hr by leaf disk choice bioassay. It counts as functional, organism-based. Summed up: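 Choice test: freshly molted third instar larvae, starved 4–5 h, offered two leaf disks, one painted on each side with 10 µL test solution and one with carrier solvent only. Twenty-five larvae per treatment. Ended when ~50% of the control disk was eaten (normally 3–5 h). Consumed areas measured. DC50 derived by linear regression of at least four concentrations (3.12–25 µg/cm²).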

Experiment [2] concerns Trichoplusia ni. Nature of the experiment: Toxicity against third-instar larval stage of Trichoplusia ni (cabbage looper) assessed as mortality at 0.25% measured after 24 hr by contact toxicity bioassay. In kind it is functional. Summed up:
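Third-instar larvae were sprayed directly with test solution at 0.25% in filter-paper-lined Petri dishes. They were then moved to dishes holding a small piece of artificial diet. Mortality was scored 24 h after spraying. The test applied only to compounds giving >50% feeding deterrence at 50 µg/cm².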

The subject of experiment [3] is Trichoplusia ni. Nature of the experiment: Oviposition deterrent activity against adult female Trichoplusia ni (cabbage looper) moths introduced along with male moths into oviposition cage containing compound pretreated cabbage leaves assessed as eggs laying on the leaf disks at 0.25% after 48 hr by oviposition choice bioassay. It counts as functional. In short, it runs like this: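 Choice test with moths from larvae reared on normal diet from neonate to pupation. Pupae were sexed and held separately until emergence. Cabbage leaves were treated with test substance at 0.25% or left as control, and eggs per leaf were counted after 48 h. ODI = [(C − T)/(C + T)] × 100 from egg numbers on control and treated leaves.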

For experiment [4], the system named is Trichoplusia ni. Nature of the experiment: Toxicity against third-instar larval stage of Trichoplusia ni (cabbage looper) assessed as mortality measured after 24 hr by contact toxicity bioassay. In kind it is functional. Summed up:
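Third-instar larvae were hand-sprayed directly with test solutions in filter-paper-lined Petri dishes, then moved to dishes holding a small piece of artificial diet. Mortality was recorded at 24 h.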

For experiment [5], the system named is Trichoplusia ni. As to the kind of experiment: Feeding deterrent activity against freshly molted third-instar larval stage of Trichoplusia ni (cabbage looper), Trichoplusia ni at 50 ug/cm'2 after 3 to 5 hr by leaf disk choice bioassay. It counts as functional. In short, it runs like this:
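Leaf disk choice with freshly molted third instar larvae starved 4–5 h. One disk was painted on each side with 10 µL solution giving 50 µg/cm², the other with carrier solvent. Twenty-five larvae per treatment, stopped at ~50% control disk consumption (3–5 h). Deterrence = [(C − T)/(C + T)] × 100 from consumed areas; mean ± SE, Tukey's test p < 0.05.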

With `C=C1C(=O)O[C@@H]2[C@H]1CC[C@H](C)[C@]1(O)C=CC(=O)[C@@]21C` [PARTHENIN], the inhibition of growth at 3000 µM with Helicoverpa zea worked out at 59%.

The term mortality denotes the percentage killed. `CCCCCOc1ccc(OCC)cc1` [1-ethoxy-4-pentoxybenzene]: the DC50 in the experiment with Trichoplusia ni [1] is reported as 23.4 microg/cm2. Also, the mortality in the experiment on Trichoplusia ni [2] is 96.8%. The figures for the Activity in the experiment with Trichoplusia ni [3] and in the experiment on Trichoplusia ni [5] were 56.6% and 90.7%, respectively. Besides, the LC50 in the experiment on Trichoplusia ni [4] came out at 0.03%.

For the origin of these results see ChEMBL document CHEMBL3046326, “Screening of dialkoxybenzenes and disubstituted cyclopentene derivatives against the cabbage looper, Trichoplusia ni, for the discovery of new feeding and oviposition deterrents” (J Agric Food Chem, 2007).
